Experimental data of several laboratories.
Each line is one published result; the experiments were not run side by side.
Target: Sodium-dependent dopamine transporter (SLC6A3, Homo sapiens, UniProt Q01959)

SMILES	test	test system	setting	inhibition [%]
CCN(CC)c1ccc(C2Nc3ccc(C(=O)c4ccccc4)cc3NC3=C2C(=O)CC(C)(C)C3)cc1 (stereo not drawn)	ligand displacement, radioligand	–	10 µM	69
CCCNc1nc2ccccc2n1Cc1ccc(Cl)cc1	ligand displacement	–	10 µM	24.3
Clc1ccc(C(c2ccccc2)c2nnnn2CCCN2CCC(CCCc3ccccc3)CC2)cc1 (stereo not drawn)	transporter uptake, inhibitor	HEK293	1 µM	89.6
Cc1cc(-c2nc(CN3CCNCC3)no2)cc2c1C(=O)N(Cc1ccc(OC(F)(F)F)cc1)C2	ligand displacement, radioligand	–	10 µM	44
N#Cc1cc(Cn2c(N3CCCC3)nc3ccccc32)ccc1F	ligand displacement	–	10 µM	19.3
Nc1ccc(-c2ccncc2)cc1NC(=O)N1CCCC1	ligand displacement, radioligand	–	10 µM	21
O=C1N=C(N2CCCCN2)S/C1=C\c1ccc(F)cc1O	ligand displacement, radioligand	–	10 µM	< 10
COc1cc(NC(C)=O)c(Cl)cc1C(=O)Nc1nccs1	cell-free assay	–	10 µM	5.5
Fc1ccc(C(c2ccc(F)cc2)c2nnnn2CCCCN2CCN(CCCc3ccccc3)CC2)cc1	transporter uptake, inhibitor	HEK293	1 µM	56.2
Oc1cccc(Nc2nc(-c3ccc(F)cc3F)cs2)c1	cell-free assay	–	10 µM	49.8
Clc1ccc(C(c2ccc(Cl)cc2)c2nnnn2CCCCN2CCN(Cc3ccccc3)CC2)cc1	transporter uptake, inhibitor	HEK293	1 µM	91.7
CCN(Cc1ccccc1C(F)(F)F)C(=O)C1CCN(S(=O)(=O)c2ccc3[nH]ncc3c2)CC1	ligand displacement, radioligand	–	10 µM	39
